FN deposit inh: inhibitors of fibronectin matrix deposition, primary screen, AH1F cells, Alexa488-fibronectin fluorescence, plate reader; 350,000 compounds, 0.086% hits; inhibition, % at 12.6 µM; AH1F fibroblasts, overnight; AID 743247, 2014;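 active = mean inhibition across replicates of 30% or more, regardless of how many single replicates reach that level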
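Assay system: AH1F fibroblast monolayer, labelled fibronectin deposition. Amount: 10000 cells per well. Also added: labelled fibronectin 24 nM. Compound: single-point pinned compound. Incubation: cell attachment 1 h, compound and FN exposure overnight. Detection: fluorescence after three HBSS washes, excitation 485 nm, emission 525 nm. Read-out: inhibition of fibronectin deposition signal.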
GSIS activator: GLuc luminescence reporter in INS-1E cells, primary screen for activators of glucose-dependent secretion of insulin. activation, % at 16.6 µM. INS-1E GLuc reporter insulin secretion, 2-3 h. 370,000 compounds, 0.61% hits. AID 743287, 2014;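 active = lowest replicate activation of at least 40%, so every replicate reaches that level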
ERp5 inh: inhibitors of ERp5-driven insulin aggregation, primary screen, biochemical, turbidity, absorbance 650 nm, single point; Protein disulfide-isomerase A6 (Homo sapiens), Q15084; 90 min; inhibition, % at 9.99 µM; 350,000 compounds, 0.05% hits; AID 651711, 2012;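 active = mean replicate inhibition above about 25%, with every replicate also reaching it, limit read from the data, passing the limit was not always enough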
Target sequence (Q15084 whole entry, looked up): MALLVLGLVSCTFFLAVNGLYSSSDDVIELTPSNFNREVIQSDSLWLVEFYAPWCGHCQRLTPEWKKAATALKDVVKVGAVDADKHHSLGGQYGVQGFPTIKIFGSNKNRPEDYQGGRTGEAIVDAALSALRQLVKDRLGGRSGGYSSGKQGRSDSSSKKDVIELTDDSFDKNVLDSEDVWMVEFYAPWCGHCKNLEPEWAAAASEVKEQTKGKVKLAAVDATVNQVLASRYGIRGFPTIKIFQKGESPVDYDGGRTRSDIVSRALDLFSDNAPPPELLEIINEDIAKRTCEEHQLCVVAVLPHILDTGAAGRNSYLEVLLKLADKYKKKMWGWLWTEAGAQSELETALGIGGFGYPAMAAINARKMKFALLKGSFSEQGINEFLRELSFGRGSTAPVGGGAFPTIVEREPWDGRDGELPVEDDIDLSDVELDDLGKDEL
HIV Env fusion: inhibitors of HIV-1 Env-driven cell-cell fusion, primary screen, HeLa-JRFL effector, CEM21 target cells, luciferase | inhibition, % at 12.3 µM | AID 651610, 2012 | 360,000 compounds, 1.1% hits;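 active = mean replicate inhibition score of at least 50 and every replicate individually at or above 50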
PDI turbidity: inhibitors of human PDI, primary screen, biochemical, turbidity, single point, plate reader; Protein disulfide-isomerase (Homo sapiens), P07237; PDI insulin aggregation turbidity, A650, 90 min; inhibition, % at 10 µM; 350,000 compounds, 0.052% hits;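 active = mean inhibition across replicates of 30% or more, whatever share of single replicates reach that level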
Each line names hits and unclear results; the compound was inactive in the other large screens; [ ] = remark or other dose. The list is not random: actives were taken first. Their share in the collection is about 1.4%.

C[C@@]12C(=O)N(Cc3ccc(F)cc3)CC(=O)N1[C@H]1c3cc(Cl)ccc3OC[C@@H]1[C@@H]2c1ccccc1	HIV Env fusion 77.3
CO[C@H]1CC[C@@H]2CCN(C)C(=O)[C@H](C)[C@@H](OC)CN(C)C(=O)c3cc(C#N)ccc3OC[C@@H]1O2	none (no result: PDI turbidity)
OC(CNc1ccnc2cc(Cl)ccc12)CNC1CCCCC1 (stereo not given)	none (no result: GSIS activator)
O=C(Nc1ccccc1N1CCN(C(=O)c2ccccc2)CC1)c1ccc(Br)o1	HIV Env fusion 69 (no result: FN deposit inh)
CCc1nc2ccc(C(=O)N3CCN(C(=O)c4ccco4)CC3)cn2c1N(CC)CCOC	none
COc1ccccc1CCn1cnc(-c2ccccc2OC)c1CC(C)C	GSIS activator 65.0 (no result: PDI turbidity)
O=C(CSc1nnc(-c2ccccc2)o1)Nc1ccccc1F	none (no result: PDI turbidity)
Cc1cc(NC(=O)CS(=O)(=O)c2cn(Cc3cccc(F)c3)c3ccccc23)no1	HIV Env fusion 73 (no result: ERp5 inh)
Cc1ccc(S(=O)(=O)Nc2ccc3c(c2)C(=O)N([C@H](C)CO)C[C@@H](C)[C@@H](CN(C)S(=O)(=O)c2cccs2)OCCCC[C@H](C)O3)cc1	none (no result: PDI turbidity)
C[C@H]1CN([C@@H](C)CO)C(=O)c2c(c3ccccc3n2C)-c2ccccc2CO[C@H]1CN(C)C(=O)C1CC1	HIV Env fusion 61.2[16.7 µM] (no result: PDI turbidity)
CCSc1cc(C)nc2c(-c3ccccc3)c(C)nn12	none (no result: FN deposit inh, ERp5 inh)
CN1C(=O)c2cc(NC(=O)c3cnccn3)ccc2OC[C@@H]2O[C@H](CC(=O)N[C@H]3CCN(Cc4ccccc4)C3)CC[C@@H]21	none (no result: HIV Env fusion, PDI turbidity)
CC1=C([N+](=O)[O-])C(c2ccccc2)C2=C(N1)c1ccccc1C2=O (stereo not given)	HIV Env fusion 119.9 (no result: GSIS activator, ERp5 inh)
Cc1ccc(NC(=O)CCC(=O)NNC(=O)COc2ccccc2)c(C)c1	none (no result: GSIS activator)
COc1cccc(CNC(=O)C[C@@H]2CC[C@@H](NC(=O)C3CCOCC3)[C@@H](CO)O2)c1	none (no result: PDI turbidity)
CCNC(=O)C[C@H]1CC[C@@H]2[C@H](COc3ccc(NC(C)=O)cc3C(=O)N2C)O1	none (no result: PDI turbidity)
CS(=O)(=O)N1CCN(c2ccc(NC(=O)c3ccc(-c4ccc(Cl)cc4)o3)cc2)CC1	GSIS activator 80.0 (no result: ERp5 inh)
CC(=O)Nc1cccc2c1O[C@H](CN(C)C)[C@H](C)CN(C)C2=O	none (no result: ERp5 inh, HIV Env fusion, PDI turbidity)
O=C(COc1ccccc1)Nc1sc2c(c1C(=O)NCc1cccnc1)CCCC2	GSIS activator 92.3 (no result: FN deposit inh, ERp5 inh, HIV Env fusion)
Cc1ccc(/C=C2/NC(=O)N(Cc3ccc(Br)cc3)C2=O)o1	GSIS activator 57 (no result: ERp5 inh)
CCCC#Cc1cnc2c(c1)C(=O)N([C@H](C)CO)C[C@@H](C)[C@@H](CN(C)C(=O)c1ccccc1)O2	none (no result: PDI turbidity)
COc1ccc2c(c1)[C@@]1(OCCC=C[C@H]1C)C(=O)N2C/C=C(\C)CCC=C(C)C	none (no result: PDI turbidity)
C[C@H](CO)N1C[C@H](C)[C@H](CN(C)C(=O)Nc2cccc3ccccc23)OCCCC[C@H](C)Oc2ccc(NC(=O)Nc3cccc4ccccc34)cc2C1=O	none (no result: PDI turbidity)
Cc1ccc(P(=O)(c2ccc(C)cc2)[C@@H](NC(c2ccccc2)c2ccccc2)c2ccccc2)cc1	none (no result: PDI turbidity)
Cc1cccc(-c2ccc([C@@H]3[C@H]4CN(S(=O)(=O)c5cccc(F)c5)CC(=O)N4[C@H]3CO)cc2)c1	none (no result: FN deposit inh, HIV Env fusion, PDI turbidity)
CO[C@@H]1CN(C)C(=O)c2cc(NS(=O)(=O)c3cccc(F)c3)ccc2OC[C@@H](C)N(Cc2cc(F)ccc2F)C[C@@H]1C	none (no result: FN deposit inh, HIV Env fusion, PDI turbidity)
CCOC(=O)C(C(C)=O)c1c(Br)c(O)c(O)c2c(C(=O)c3ccc(C)cc3)coc12 (stereo not given)	HIV Env fusion 108 (no result: ERp5 inh)
Cc1noc(C)c1S(=O)(=O)Nc1ccc2c(c1)C(=O)N([C@H](C)CO)C[C@@H](C)[C@@H](CN(C)Cc1ccccc1)O2	none (no result: FN deposit inh, PDI turbidity)
CCc1sc(N2[C@@H](C#N)[C@@H](c3ccccc3-c3cccc(C)c3)[C@@H]2CO)nc1C	none (no result: HIV Env fusion, PDI turbidity)
COc1ccc(C(=O)NC(=S)Nc2ccc3c4c(cccc24)CC3)cc1OC	GSIS activator 96 (no result: ERp5 inh)
S=C(Nc1ccc(Cl)cc1)c1nc2ccccc2[nH]1	HIV Env fusion 58.5 (no result: ERp5 inh)
COc1cc(-c2ccc3sc(-c4ccsc4)c(C#CCO)c3c2)cc(OC)c1OC	none (no result: GSIS activator)
O=C(CCNC(=O)c1ccccc1)N=Nc1c(O)[nH]c2ccccc12	none (no result: PDI turbidity)
CCCCCCCCN1C(=O)[C@H](CC(=O)NCCCOC)C[C@@]2(C(=O)OCC)CCCC=C12	none (no result: GSIS activator, PDI turbidity)
C[C@H]1CN([C@@H](C)CO)C(=O)c2cc(/C=C/c3ccccc3)cnc2O[C@H]1CN(C)C(=O)C1CC1	none (no result: ERp5 inh, PDI turbidity)
COc1ccc2c(c1)[C@@]1(OCCC=C[C@H]1C)C(=O)N2CC1CC1	GSIS activator 53.0 (no result: PDI turbidity)
COc1cc(CNCCO)cc(Cl)c1OCc1ccc(Cl)cc1Cl	GSIS activator 42.5
C=CC[n+]1c(-c2ccc(OC)c(OC)c2)csc1NNC(=O)Nc1ccccc1	HIV Env fusion 74.1 (no result: ERp5 inh)
CC(C)C[C@H](NC(=O)c1nc[nH]c1C(=O)NC1CCN(C(=O)OC(C)(C)C)CC1)C(=O)OCc1ccccc1	none
O=C(O)c1ccc(/C=N/n2c(C3CCCCC3)n[nH]c2=S)cc1	GSIS activator 62.8
O=C1CC(NS(=O)(=O)c2cccs2)CN1c1cccc(F)c1 (stereo not given)	GSIS activator 46
O=C(NC(=S)Nc1ccccc1N1CCOCC1)c1ccccc1F	none (no result: HIV Env fusion)
Cc1ccc(S(=O)(=O)N[C@H]2C=C[C@@H](CC(=O)N3CCC(Cc4ccccc4)CC3)O[C@H]2CO)cc1	HIV Env fusion 56.1[16.7 µM] (no result: FN deposit inh, PDI turbidity)
COc1ccc2c3c(n(C)c2c1)[C@H](CO)N(S(C)(=O)=O)CC31CCN(CC2CCCCC2)CC1	none (no result: HIV Env fusion, PDI turbidity)
CC(C)C#Cc1cnc2c(c1)C(=O)N([C@H](C)CO)C[C@@H](C)[C@@H](CN(C)Cc1ccccc1F)O2	none (no result: PDI turbidity)
CCOC(=O)N1CCN(C(=O)COc2ccccc2OC)CC1	GSIS activator 62 (no result: ERp5 inh)
CC1OC(CC(=O)O)CC2=C1C(=O)c1c(O)cccc1C2=O (stereo not given)	FN deposit inh 59.2, GSIS activator 72.1, HIV Env fusion 76.2
CCS(=O)(=O)c1ncc(Cl)c(C(=O)Nc2ccc(S(=O)(=O)N3CCC(C)CC3)cc2)n1	FN deposit inh 58.2, HIV Env fusion 64.8
CC(C)C#Cc1ccc([C@@H]2[C@H]3CN(C(=O)c4ccc5c(c4)OCO5)CC(=O)N3[C@H]2CO)cc1	none (no result: HIV Env fusion, PDI turbidity)
Cc1ccccc1OCC(=O)Nc1cccc(C(=O)O)c1	HIV Env fusion 76.0
Cc1ccc(CNC(=O)CSc2nc3ccccc3[nH]2)cc1	none
CO[C@@H](C(=O)N(C)C[C@@H]1OCc2ccccc2-c2ccccc2C(=O)N([C@@H](C)CO)C[C@@H]1C)c1ccccc1	none (no result: PDI turbidity)
CC(=O)Cc1nsc(NC(=O)c2ccc(Br)o2)n1	none (no result: FN deposit inh, HIV Env fusion)
